Active and inactive are the calls of the source.
Assays:
Leishmania donovani [1] = test: Antileishmanial activity against Leishmania donovani MHOM/SD/00/1S-2D promastigotes incubated for 72 hrs by MTT assay; assay type: functional, organism-based
Outline: (§1)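 Parasites washed in HBSS-Glc and resuspended at 2×10^6 cells/ml in fresh growth medium with compound at 0.78-50.0 µM. Promastigotes grown in RPMI 1640-modified medium + 10% HIFCS, 72 h at 26 °C; axenic amastigotes in medium 199 + 20% HIFCS + 50 µg/ml hemin, 96 h at 32 °C. MTT 0.5 mg/ml for 2 h, formazan dissolved in SDS (5% final), absorbance 590 nm. Triplicates, ≥2 experiments, IC50 computed.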

J774 = test: Cytotoxicity against mouse J774 cells incubated for 48 hrs by MTT assay; assay type: cell-based; conditions: J774, 48 h
Outline: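 J774.1 cells grown in RPMI-1640 + 10% heat-inactivated FCS, 2 mM L-glutamine, penicillin-streptomycin, 37 °C, 5% CO2. Seeded at 10^5 cells/well and left overnight, then compound in fresh medium for 48 h. MTT 0.5 mg/ml final, 2 h; SDS 0.1% final, 2 h at 37 °C; read at 595 nm. Triplicate samples, ≥2 independent experiments; CC50 calculated.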

Leishmania pifanoi [2] = test: Antileishmanial activity against Leishmania pifanoi […] axenic amastigotes incubated for 96 hrs by MTT assay; assay type: functional, organism-based; outline: as §1
[3] = Selectivity index, ratio of IC50 for mouse J774 cells to IC50 for Leishmania pifanoi […] axenic amastigotes; assay type: toxicity; conditions: read-out: Ratio IC50
Leishmania donovani [4] = test: Antileishmanial activity against Leishmania donovani promastigotes harboring 3-Luc gene assessed as decrease in parasites viability using DMNEP-D-luciferin as substrate at 50 uM incubated for 10 mins by luminescence assay relative to control; assay type: functional
Outline: (§2)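 3-Luc L. donovani promastigotes, episomally expressing cytoplasmic firefly luciferase and grown at 26 °C in RPMI 1640-modified medium + 10% HIFCS with G-418 (30 µg/ml). Assay: cells at 20 × 10^6/ml in HBSS-Glc with caged DMNPE-luciferin (50 µM final). Compound added once luminescence plateaued; luminescence followed over time, expressed as % of value at addition (100%). Luciferase inhibition controls run.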

Leishmania donovani [5] = test: Induction of plasma membrane permeabilization in Leishmania donovani MHOM/SD/00/1S-2D promastigotes at 50 uM by sytox green-based fluorescence assay; assay type: functional, organism-based
Outline: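 Promastigotes at 20×10^6 cells/ml in HBSS-Glc with SYTOX Green 1.0 μM final. Compound added after a stable baseline; fluorescence rise (ex 504/em 524 nm) monitored. Values given as percent of full permeabilization by 0.1% Triton X-100.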

Leishmania donovani [6] = test: Induction of morphological damage in Leishmania donovani MHOM/SD/00/1S-2D promastigotes assessed as increase in intracellular acidic pH at 5 uM pretreated with acridine orange followed by compound addition by acridine orange based fluorescence assay; assay type: functional, organism-based
Outline: (§3)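 Promastigotes at 40×10^6 cells/ml loaded with acridine orange 2 μM (5 min, 26 °C), washed and readjusted to the same density. Kinetic fluorescence (ex 488/em 530 nm) followed after adding compound 5 μM once the signal was stable. For confocal imaging, loaded cells were given compound 5 μM for 1 h, washed and immobilized on hydrogel; imaged at ex 488/em 650 nm.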

Leishmania donovani [7] = test: Induction of morphological damage in Leishmania donovani MHOM/SD/00/1S-2D promastigotes assessed as increase in intracellular acidic pH at 5 uM pretreated with acridine orange followed by compound addition and measured at 1 hr by acridine orange based confocal microscopic method; assay type: functional, organism-based; outline: as §3
Leishmania donovani [8] = test: Induction of cell cycle arrest in Leishmania donovani MHOM/SD/00/1S-2D promastigotes assessed as cell accumulation in subG1 phase at 20 uM incubated for 48 hrs by propidium iodide staining based flow cytometric analysis (RVb = 4.6%); assay type: functional
Leishmania donovani [9] = test: Induction of mitochondrial dysfunction in Leishmania donovani MHOM/SD/00/1S-2D promastigotes as mitochondrial membrane potential at 25 uM incubated for 4 hrs by Rh123 staining based flow cytometry; assay type: functional, organism-based
[10] = Drug localization in mitochondria of Leishmania pifanoi MHOM/VE/60/Ltrod axenic amastigotes assessed as punctate pattern formation at 20 uM incubated for 1 hr by DAPI staining based confocal microscopic method; assay type: ADME
Outline: (§4)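 Living axenic amastigotes given compound 20 µM for 1 h at 32 °C, then DAPI 5 µg/ml for 30 min before confocal imaging. Compound ex 488/em 520 nm, DAPI ex 350/em 460 nm. For depolarized mitochondria, 1 mM KCN added 15 min before compound. For colocalization, MitoTracker Red 0.05 µM (10 min, 32 °C) preceded compound; overlap given as Pearson coefficient.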

[11] = Inhibition of luciferase (unknown origin) at 50 uM
Leishmania donovani [12] = test: Induction apoptosis in Leishmania donovani MHOM/SD/00/1S-2D promastigotes at 20 uM incubated for 48 hrs by propidium iodide staining based flow cytometric analysis; assay type: functional, organism-based
Leishmania donovani [13] = test: Induction of morphological changes in Leishmania donovani MHOM/SD/00/1S-2D promastigotes assessed as swollen mitochondrion at 5 uM incubated for 12 hrs by TEM analysis; assay type: functional, organism-based
Outline: (§5)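 Promastigotes held in full growth medium with compound 5 μM for 12 h. Washed with HBSS, fixed in 5% glutaraldehyde, post-fixed with 2.5% OsO4 for 1 h, dehydrated through graded ethanol, treated with propylene oxide, embedded in Epon 812. Sections cut with a diamond knife and examined by transmission electron microscopy.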

Leishmania donovani [14] = test: Induction of morphological changes in Leishmania donovani MHOM/SD/00/1S-2D promastigotes assessed as appearance of distended acidocalcisomes at 5 uM incubated for 12 hrs by TEM analysis; assay type: functional, organism-based; outline: as §5
Leishmania pifanoi [15] = test: Antileishmanial activity against CFSE-labelled Leishmania pifanoi MHOM/VE/60/Ltrod axenic amastigotes infected in mouse peritoneal macrophage assessed as infection index at 10 uM incubated for 12 hrs by DAPI staining based confocal microscopic method (reference value: 5.3 +/- 2.5); assay type: functional
Leishmania donovani [16] = test: Antileishmanial activity against Leishmania donovani promastigotes harboring 3-Luc gene assessed as threshold concentration of compound using DMNEP-D-luciferin as substrate measured at < 5 mins by luminescence assay; assay type: functional; outline: as §2
Leishmania donovani [17] = test: Induction of morphological changes in Leishmania donovani MHOM/SD/00/1S-2D promastigotes assessed as strong vacuolization of the cytoplasm at 5 uM incubated for 12 hrs by TEM analysis; assay type: functional, organism-based; outline: as §5
Leishmania donovani [18] = test: Induction of mitochondrial dysfunction in Leishmania donovani MHOM/SD/00/1S-2D promastigotes as mitochondrial membrane potential at 50 uM incubated for 4 hrs by Rh123 staining based flow cytometry; assay type: functional, organism-based
[19] = Drug localization in KCN-induced depolarized Leishmania pifanoi MHOM/VE/60/Ltrod axenic amastigotes mitochondria at 20 uM pretreated with KCN for 15 mins followed by compound addition and measured at 1 hr by MitoTracker dye based confocal microscopic method; assay type: ADME; outline: as §4
Leishmania donovani [20] = test: Induction of cell cycle arrest in Leishmania donovani MHOM/SD/00/1S-2D promastigotes assessed as cell accumulation in subG1 phase at 10 uM incubated for 48 hrs by propidium iodide staining based flow cytometric analysis (RVb = 4.6%); assay type: functional

| Structure (SMILES) | IC50 (Leishmania donovani [1]) [µM] | IC50 (J774) [µM] | IC50 (Leishmania pifanoi [2]) [µM] | selectivity ratio [3] | Activity (Leishmania donovani [4]) [%] | Activity (Leishmania donovani [5]) | also measured |
| --- | --- | --- | --- | --- | --- | --- | --- |
| CC(C)(C)OC(=O)NCCNc1cc(/C=C/c2ccccc2)nc2ccccc12 | 0.45 | 6.6 | 4.3 | 1.5 |  |  |  |
| CN(C)CC(=O)NCCNc1cc(/C=C/c2ccccc2)nc2ccccc12 | 1.6 | 15 | 1.1 | 13.6 | 62.7 | inactive |  |
| O=C(CN1CCCC1)NCCNc1cc(/C=C/c2ccccc2)nc2ccccc12 | 2.1 | 12.5 | 0.9 | 13.9 | 49.9 | inactive |  |
| NCCCCNc1cc(/C=C/c2ccccc2)nc2ccccc12 | 0.44 | 6.6 | > 25 | < 0.3 |  |  |  |
| CN1CCN(CC(=O)NCCNc2cc(/C=C/c3ccccc3)nc3ccccc23)CC1 | 3.5 | 34 | 3.5 | 9.7 | 78.5 | inactive |  |
| O=C(CNc1ccccc1)NCCCCNc1cc(/C=C/c2ccccc2)nc2ccccc12 | 1.6 | 3.3 | 6.9 | 0.48 |  |  |  |
| Nc1cc(/C=C/c2ccccc2)nc2ccccc12 | 0.5 | 4.4 | 8.9 | 0.5 |  |  |  |
| C(=C\c1ccc2ccccc2n1)/c1ccccc1 | > 50 | > 50 | > 50 |  |  |  | Activity (Leishmania donovani [6]): inactive; Activity (Leishmania donovani [7]): inactive |
| CCOCC(=O)NCCCCNc1cc(/C=C/c2ccccc2)nc2ccccc12 | 1.06 | 7.2 | 4.5 | 1.6 |  | inactive |  |
| CC(=O)Nc1cc(/C=C/c2ccccc2)nc2ccccc12 |  | > 25 | 9.5 | > 2.6 |  |  |  |
| CCN(CC)Cc1cc(Nc2cc(/C=C/c3ccccc3)nc3ccccc23)ccc1O | 9.6 | 37 | 9 | 4.1 | 81.8 |  |  |
| O=C(CN1CCN(c2ccccc2)CC1)NCCNc1cc(/C=C/c2ccccc2)nc2ccccc12 | 2.1 | 4.5 | 1.5 | 3 |  |  |  |
| CC(=O)N(C(C)=O)c1cc(/C=C/c2ccccc2)nc2ccccc12 | 35.1 | > 25 | 13.4 | > 1.86 |  |  |  |
| CCN(CC)CC(=O)NCCNc1cc(/C=C/c2ccccc2)nc2ccccc12 | 1.6 | 0.7 | 0.9 | 0.8 | 43.2 | inactive |  |
| C(=C\c1cc(-c2c[nH]c3ccccc23)c2ccccc2n1)/c1ccccc1 | 1.5 | 4.1 | 1 | 4.1 | 64.6 |  |  |
| O=C(CN1CCOCC1)NCCNc1cc(/C=C/c2ccccc2)nc2ccccc12 | 1.3 | > 50 | > 25 |  | 79.8 | inactive |  |
| O=C(CNc1ccc(Cl)cc1Cl)NCCCCNc1cc(/C=C/c2ccccc2)nc2ccccc12 | 2.1 | 7.3 | 12.3 | 0.6 |  |  |  |
| NCCNc1cc(/C=C/c2ccccc2)nc2ccccc12 | 2.4 | 4.6 | > 50 | < 0.1 |  |  |  |
| CCOCC(=O)NCCNc1cc(/C=C/c2ccccc2)nc2ccccc12 | 3.4 | 22.2 | 1.6 | 13.8 | 16.7 | inactive | Activity (Leishmania donovani [8]): 4.3%; Activity (Leishmania donovani [6]): Active; Activity (Leishmania donovani [9]): Active; Drug uptake [10]: Active; inhibition [11]: < 2%; Activity (Leishmania donovani [12]): inactive; Activity (Leishmania donovani [13]): Active; Activity (Leishmania donovani [14]): Active; Activity_index (Leishmania pifanoi [15]): 1.6; Activity (Leishmania donovani [16]): 3.12 µM; Activity (Leishmania donovani [17]): Active; Activity (Leishmania donovani [7]): Active; Activity (Leishmania donovani [18]): Active; Drug uptake [19]: Active |
| O=C(CN1CCCCC1)NCCNc1cc(/C=C/c2ccccc2)nc2ccccc12 | 2.1 | 4.7 | 1.2 | 3.4 | 46.4 | inactive | Activity (Leishmania donovani [9]): Active; Activity (Leishmania donovani [18]): Active |
| O=C(CNc1ccc(Cl)cc1Cl)NCCNc1cc(/C=C/c2ccccc2)nc2ccccc12 | 8.4 | > 50 | 1.2 | > 41.6 |  |  |  |
| O=C(CN1CCCC1)NCCCCNc1cc(/C=C/c2ccccc2)nc2ccccc12 | 0.2 | 7.1 | 5.3 | 1.4 | 23.3 | inactive | Activity (Leishmania donovani [9]): Active; Activity (Leishmania donovani [18]): Active |
| CC(C)(C)OC(=O)NCCCCNc1cc(/C=C/c2ccccc2)nc2ccccc12 | 0.56 | 3.7 | 4.9 | 0.8 |  |  |  |
| O=C(CNc1ccccc1)NCCNc1cc(/C=C/c2ccccc2)nc2ccccc12 | 3.3 | 7.8 | 4.3 | 1.8 |  |  |  |
| Cc1cc(N)c2ccccc2n1 | 10.9 | > 50 | > 50 |  |  |  |  |
| COc1ccc2nc(C)cc(Nc3ccc(Oc4ccc(Cl)c5ccccc45)c(Cl)c3)c2c1 | 4.4 | > 50 | 6.2 | > 8.1 |  |  | Activity (Leishmania donovani [20]): 22.5% |

Source: ChEMBL document CHEMBL4346674, “Structure-activity relationships and mechanistic studies of novel mitochondria-targeted, leishmanicidal derivatives of the 4-aminostyrylquinoline scaffold” (Eur J Med Chem, 2019)
